Tested on: MS2 coat protein
Test: apparent Kd, MS2 coat protein; higher = weaker binding; RNA-MaP array; FMN 200 µM where present
Procedure, shortened: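 The apparent Kd is the median of filtered binding-curve fits, one per cluster, to green signal normalised to red-channel RNA signal and control-cluster median Fmax. The clusters were on Illumina sequencing chips, and stalled E. coli RNA polymerase had transcribed the designs on them. Titration used SNAP-549-labelled MS2 coat protein from 0.7 or 1.5 nM, doubling to 3 µM, without and then with constant ligand, in 100 mM Tris-HCl pH 7.5, 80 mM KCl, 4 mM MgCl2, BSA, DTT, yeast tRNA and Tween-20.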

[1] = designed as: ON switch for flavin mononucleotide, no ligand
[2] = ligand present: flavin mononucleotide, designed as: ON switch for flavin mononucleotide
[3] = designed as: OFF switch for flavin mononucleotide, no ligand
[4] = ligand present: flavin mononucleotide, designed as: OFF switch for flavin mononucleotide

Row | Sequence | apparent Kd [1] [nM] | apparent Kd [2] [nM] | apparent Kd [3] [nM] | apparent Kd [4] [nM]
1 | UUACUCAUGUAAGGAUAUGUAGCCGUUUCGGCUGCAGAAGGUACUAUAAUACAUGAGGAUCACCCAUGUCUAUAAAAUAAAGAC | 34.6 | 25.6 |  | 
2 | UUAGGAUGUGAAGGAUAUGCCGAGUUAAGCCCAGCAGAAGGUUACAUACCUUUUGAUACAUGAGGAUCACCCAUGUUCUAAGAU | 41.6 | 28.3 |  | 
3 | UUAGGUCGAAACAUGAGGAUCACCCAUGUGUUAUAAUUAAUAUAGGAUAUGUUUAUACUUUUUGGGCAGAAGGAUGAUAUUGCU | 21.2 | 17.9 |  | 
4 | UUAGUGGUAGGAUAUCACCCAGGUUACAUGAGGAUCACCCAUGUGACUCAGCAGGCCAAGUGAGAAGGGCUGCUCC |  |  | 22.3 | 20
5 | UUAUACAUUCGAGGAUAUCGGUGAGAAAUCUUUCGAGAAGGCGAUUCAUGAUUUAUUAUCCUGGACAUGAGGAUCACCCAUGUA | 79.8 | 60.9 |  | 
6 | UUAUCUAUGUAAGGAUAUCGAUGAUAUACGCAUCCGACAUGAGGAUCACCCAUGUUUUAUUUUGUCGAGAAGGUACAUUGUCGG | 61.1 | 53.5 |  | 
7 | UUAUGUGGCGUAGGAUAUCAUUAGAUUUGUAAUUUAAUUGUAAUUUCCAUAUGAGAAGGACGUACACAUGAGGAUCACCCAUGU |  |  | 90.1 | 32.4
8 | UUAUGUGUCGUAGGAUAUCAUUAGAUUUGUAAUUUAAUUGUAAUUUACAUAUGAGAAGGACGUUUACAUGAGGAUCACCCAUGU |  |  | 15.9 | 14.6
9 | UUAUGUUAUGUAGGAUAUCAUUAGAUUUGUAAUUUAAUUGUUAUUUAGAUUUGAGAAGGACAUUUACAUGAGGAUCACCCAUGU |  |  | 14.8 | 11.7
10 | UUAUUAAACAUUAACAUGAGGAUCACCCAUGUCAAAAGACAUGAGGAUAUGGAUCCUAAUUGGAUCCAGAAGGCAUGUAUUAAU | 156 | 15.6 |  | 
11 | UUAUUAAAUGUAGGAUAUGCAUAUUAUUAUUAUGCAGAAGGACAUGAGGAUCACCCAUGUAUAUUAUUAUUAUAUAUUAUAUAU |  |  | 32.5 | 71.3
12 | UUAUUAAGUGUGAGGAUAUGCUGGUCCUUGGAUCAGCAGAAGGCACAUGAGGAUCACCCAUGUACUUUAUUUUA |  |  | 15.4 | 62.2
13 | UUAUUAGCAGGAUAUAUCCAGGAUCACAUGAGGAUCACCCAUGUGACCGCUUGAGAUUCUAUAGAAGGGCUUUAUU |  |  | 19.6 | 18.1
14 | UUAUUAGCAGGAUAUAUCCAGGAUUACAUGAGGAUCACCCAUGUGACCGCUUGAAAUUCUAUAGAAGGGCUUUAUU |  |  | 33.2 | 36.4
15 | UUAUUAGGACAGAAGGGUAGACAUGAGGAUCACCCAUGUAAUAUAAGGUGCAGGAUAUGUAAUAAUUGAGAUUCAUCAUUUUGC | 198 | 142 |  | 
16 | UUAUUAUAUGUAGGAUAUGCGUAUUAUUAUUAUGCAGAAGGACAUGAGGAUCACCCAUGUAUAUUAUUAUUAUAUAUUAUAUAU |  |  | 29 | 66.9
17 | UUAUUAUGUGUAGGAUAUGCAUAUCAUUAUUAUGCAGAAGGACAUGAGGAUCACCCAUGUAUAUUAUUAUUAUAUAUUAUAUAU |  |  | 15.3 | 16.6
18 | UUAUUAUGUGUAGGAUAUGCAUAUUAUUAUUAUGCAGAAGGACAUGAGGAUCACCCAUGUAUAUUAUUAAUAUAUAUUAUAUAU |  |  | 13.9 | 15.7
19 | UUAUUAUGUGUAGGAUAUGCAUAUUAUUAUUAUGCAGAAGGACAUGAGGAUCACCCAUGUAUAUUAUUAUUAUAUAUUAUAUAU |  |  | 30.9 | 46.2
20 | UUAUUGUGAGGAUAUCCAAUAUAUGACAUGAGGAUCACCCAUGUUUCCACUCGUACCUCCGGAGAAGGCACAGUUU |  |  | 31.2 | 24.1
21 | UUAUUUAUGCAAGGAUAUCAAUUAUAUUGACGUCCUACAUGAGGAUCACCCAUGUUUAGUUUUUUUGAGAAGGUGCAUUGUCUG | 64.8 | 59.7 |  | 
22 | UUAUUUUUACAGAAGGUUUAAUAAUAUAUAUGAGAAGGAUAUGUAACAUGAGGAUCACCCAUGUUUCACCCAUAUGAGGAUCAU |  |  | 8.2 | 7.27
23 | UUCAGACAUGAGGAUCACCCAUGUGAGGAUAUGAUGCGAUCGUCGAAAGACGAUAGCAUCAGAAGGCACAUAUG |  |  | 167 | 315
24 | UUCAGACAUGAGGAUCACCCAUGUGAGGAUAUGAUGCGAUCGUCGAAAGACGAUAGCAUCAGAAGGUACAAAUG |  |  | 63 | 66.6
25 | UUCAGCGAUCAAGGAUAUCUAUAAACAUGAGGACAUGAGGAUCACCCAUGUUGAUCACCCAUGUAGGAGAAGGUGAACAUGAGG | 81.8 | 29.8 |  | 
26 | UUCAUGUGAGGAUAUGCGGCACCAGGUGGGCCUGGCGCUGAGCAGAAGGCACAUGAGGAUCACCCAUGUGCUCC |  |  | 29.7 | 56.7
27 | UUCCAACGAGGAUAUCGAUGGUGGAACAUGAGGAUCACCCAUGUAUGAGAUAGUGUAGUUCGAGAAGGCGUUCAGU |  |  | 58 | 32.3
28 | UUCCGCGUUGUAAGGAUAUCUAAUUCUUAUGAAAUAGAGAAGGUACAUGAGGAUCACCCAUGUACUUGGGACUA |  |  | 18.7 | 22.4

Row | Sequence | apparent Kd [1] [nM] | apparent Kd [2] [nM] | apparent Kd [3] [nM] | apparent Kd [4] [nM]
29 | UUCCUGUCAGGAUAUGACUAGAUGCACGAAAGUGUGUUUAGUUAGAAGGGACAUGAGGAUCACCCAUGUAGUCC |  |  | 23.5 | 39
30 | UUCGCUAAGGUGUAGCGAGACUUGCAAGAAGGGUGAUGCACAUGAGGAUCACCCAUGUAAGCCUUACAGGAUAUUGCUUGCCGA | 600 | 220 |  | 
31 | UUCGUGCAGCUUAGCUGUACGCGUACAUGAGGAUCACCCAUGUAGGAUAUGGUAGGCUUUGCUUACUAGAAGGAUAGUGUGAUC |  |  | 215 | 70.5
32 | UUCGUGGCAUCUCGCGCAUGUCCACAUGAGGAUCACCCAUGUCAGGAUAUACGGAAUGUCGUUCCGUAGAAGGGACAAGGGCUG |  |  | 139 | 112
33 | UUCUGUGUGUGCUAGAGCUGCACAUGAGGAUCACCCAUGUACAGAAGGUGGACGCACACUGUGGCCAAGGAUAUGUAACAUGUU |  |  | 6.68 | 7.15
34 | UUCUUACGAGGAUAUCGAUGGUGGAACAUGAGGAUCACCCAUGUAUGAGAUAUUGUAUUUCGAGAAGGCGUUCAGU |  |  | 55.2 | 36.2
35 | UUCUUUCCUCAUGUACAUGAGGAACAUGAGGAUCACCCAUGUAGAAGGAUUUCAAUUAAAUUAAAAUAGGAUAUACAUAUAUUU |  |  | 15.8 | 16.4
36 | UUGAGGUCAGGAUAUGCAUGGCGGGACUUGCGUCGUGGCGUGGAGAAGGGACAUGAGGAUCACCCAUGUGGAGC |  |  | 55.6 | 62
37 | UUGAUUAUACAAGGAUAUCAAUUGUAAUUAAGACUUACAUGAGGAUCACCCAUGUUAAUAUUUUAUGAGAAGGUGUAUUUUCAG | 38.3 | 25.7 |  | 
38 | UUGCAGUCGUCAGGAUAUAGUAUUACGGCCAUUUAUUUUUUCAUACAUGAGGAUCACCCAUGUCGCUAGAAGGGAUUAUCGAUU |  |  | 49.1 | 45.4
39 | UUGCCUCAGAACAUGAGGAUCACCCAUGUGCUGCGGGCAACGUAGGAUAUGAUGGCGUGACGCCAUCAGAAGGAUGAUGGUACC | 5.92 | 6.15 |  | 
40 | UUGCGGUAGGAGAAGGACAGAGGCUUCAUUACAUACAUGAGGAUCACCCAUGUAGGAUAUCCUACCUCACGCGGCCUCCUCCUG |  |  | 6.9 | 10.3
41 | UUGGACGGCGUAGGAUAUGUAGGAUAUUCCUACAUGAGGAUCACCCAUGUUGACAUGGAAGAAGGACAGAAGGACGAUGUCCAU | 303 | 4.94 |  | 
42 | UUGGACGUCGUAAGAUAUGUAGGAUAUUCCUACAUGAGGAUCACCCAUGUUGACAUGGAAGAAGGACAGAAGGACGAUGUCCAU | 285 | 5.51 |  | 
43 | UUGGACGUCGUAGGAUAUGUAGGAUAUACCUACAUGAGGAUCACCCAUGUUGACAUGGAAGAAGGACAGAAGGACGAUGUCCAU | 439 | 153 |  | 
44 | UUGGACGUCGUAGGAUAUGUAGGAUAUUCCCACAUGAGGAUCACCCAUGUUGACAUGGAAGAAGGACAGAAGGACGAUGUCCAU | 4.05 | 3.47 |  | 
45 | UUGGACGUCGUAGGAUAUGUAGGAUAUUCCUACAUGAGGAUCACCCAUGUUGACAUGGAAGAAGCACAGAAGGACGAUGUCCAU | 150 | 6.6 |  | 
46 | UUGGAGAUAGGAUAUACGAGGAGAGUUGAGGGAAGGUGAUGACAUGAGGAUCACCCAUGUAGAAGGAUCAGGAG |  |  | 144 | 87.2
47 | UUGGAGGUCGUAGGAUAUGUAGGAUAUUCCUACAUGAGGAUCACCCAUGUUGACAUGGAAGAAGGACAGAAGGACGAUGUCCAU | 367 | 6.26 |  | 
48 | UUGGCACAUGAGGAUCACCCAUGUUAGGAUAUUGUGGCAGAAACAGCUGGGAAACGCACGAGAAGGGACACAUA |  |  | 33.4 | 38.5
49 | UUGGCAUCGUAGAAGGGUGACAUGAGGAUCACCCAUGUGACGAUAUUUCUCGAGAUAUGUCGUCCACAGGAUAUACGAGCGAAC | 72.3 | 42.4 |  | 
50 | UUGGUUACAUGAGGAUCACCCAUGUCUCAGGCCCUAUUUAGCAGAAGGCCAGCUGGGCUACGGAUGGAGGAUAUGCUUAUGGCC | 131 | 29.6 |  | 
51 | UUGUGCUUAGAGAAGGUUCAAACUACAUAUUGCGCACAUGAGGAUCACCCAUGUUGGUGAAUAAGAAAGGAUAUUUGACUGUGC |  |  | 487 | 360
52 | UUGUGGUGCGUAGGAUAUCAUUGAGGGUCACCCUGAGAAGGACGUGAGGACAUGAGGAUCACCCAUGUGGAUCACCCAUGUCAU |  |  | 222 | 355
53 | UUGUUACAUGAGGAUCACCCAUGUGAGGAUAUGGCCCGCCCGGCGUGUGCUGGUUUUGUCAGAAGGCGCGUGGG |  |  | 61.6 | 170
54 | UUGUUACAUGAGGAUCACCCAUGUUGUUGUAGAUAAGGAUAUAUAGGAACGAGAGAAAUAAUAGAAGGUAUUAGAC | 31.7 | 27.2 |  | 
55 | UUGUUAGGGAGAGGAUAUUGACAUGAGGAUCACCCAUGUAUUUGGGAGUGUUUACUGAAUUCUCACGAGAAGGCUUACGAAUUU |  |  | 550 | 471

— the EternaBench riboswitch data
